From ChEMBL document CHEMBL5058577, “EUbOPEN Chemogenomics Library 2 (Multiplex)” (2022)

Tested on: Fibroblast
Assay: Multiplex assay against human fibroblast
Type: toxicity, cell-based
How it was run: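 Live cells were stained at seeding with Hoechst33342, BioTracker Green Microtubule Cytoskeleton Dye, MitoTracker Red and Annexin V Alexa Fluor 680, then imaged on a CQ1 microscope at 37°C and 5% CO2 after compound addition. CellPathfinder machine-learning gating split cells into Hoechst high-intensity objects or normal cells. Normal cells were split into healthy, pyknosed or fragmented nuclei, and pyknosed cells into mitotic or apoptotic. Tubulin, mitochondrial-mass and membrane-permeability phenotypes are per cents of healthy-nucleus cells.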

[1] = 12 h, 1 µM, compound concentration 1 uM, replicate 1
[2] = 12 h, 1 µM, compound concentration 1 uM, replicate 2
[3] = 12 h, 10 µM, compound concentration 10 uM, replicate 1
[4] = 12 h, 10 µM, compound concentration 10 uM, replicate 2
[5] = 24 h, 1 µM, compound concentration 1 uM, replicate 1
[6] = 24 h, 1 µM, compound concentration 1 uM, replicate 2
[7] = 24 h, 10 µM, compound concentration 10 uM, replicate 1
[8] = 24 h, 10 µM, compound concentration 10 uM, replicate 2
[9] = 48 h, 1 µM, compound concentration 1 uM, replicate 1
[10] = 48 h, 1 µM, compound concentration 1 uM, replicate 2
[11] = 48 h, 10 µM, compound concentration 10 uM, replicate 1
[12] = 48 h, 10 µM, compound concentration 10 uM, replicate 2

## CCCN1CCC[C@@H]2Cc3n[nH]cc3C[C@H]21.Cl [QUINPIROLE HYDROCHLORIDE]
[1]
  Population Apoptotic (%): 45%
  Population Fragmented Nuclei (%): 14%
  Population Healthy Nuclei (%): 65%
  Population Hoechst High Intensity Objects (%): 2%
  Population Membrane Permeable-Phenotype (%): 0%
  Population Mitochondria Different-Phenotype (%): 3%
  Population Mitotic Cells (%): 54%
  Population Normal (%): 97%
  Population Pyknosed Nuclei (%): 20%
  Population Tubulin-Different-Phenotype (%): 17%
  Total Cell Count: 156
[2]
  Population Apoptotic (%): 52%
  Population Fragmented Nuclei (%): 22%
  Population Healthy Nuclei (%): 60%
  Population Hoechst High Intensity Objects (%): 6%
  Population Membrane Permeable-Phenotype (%): 7%
  Population Mitochondria Different-Phenotype (%): 6%
  Population Mitotic Cells (%): 47%
  Population Normal (%): 93%
  Population Pyknosed Nuclei (%): 17%
  Population Tubulin-Different-Phenotype (%): 50%
  Total Cell Count: 139
[3]
  Population Apoptotic (%): 58%
  Population Fragmented Nuclei (%): 16%
  Population Healthy Nuclei (%): 68%
  Population Hoechst High Intensity Objects (%): 4%
  Population Membrane Permeable-Phenotype (%): 1%
  Population Mitochondria Different-Phenotype (%): 6%
  Population Mitotic Cells (%): 41%
  Population Normal (%): 95%
  Population Pyknosed Nuclei (%): 15%
  Population Tubulin-Different-Phenotype (%): 33%
  Total Cell Count: 115
[4]
  Population Apoptotic (%): 45%
  Population Fragmented Nuclei (%): 23%
  Population Healthy Nuclei (%): 59%
  Population Hoechst High Intensity Objects (%): 2%
  Population Membrane Permeable-Phenotype (%): 10%
  Population Mitotic Cells (%): 54%
  Population Normal (%): 97%
  Population Pyknosed Nuclei (%): 17%
  Population Tubulin-Different-Phenotype (%): 55%
  Total Cell Count: 184
[5]
  Population Apoptotic (%): 52%
  Population Fragmented Nuclei (%): 21%
  Population Healthy Nuclei (%): 64%
  Population Hoechst High Intensity Objects (%): 1%
  Population Membrane Permeable-Phenotype (%): 0%
  Population Mitochondria Different-Phenotype (%): 2%
  Population Mitotic Cells (%): 47%
  Population Normal (%): 98%
  Population Pyknosed Nuclei (%): 13%
  Population Tubulin-Different-Phenotype (%): 13%
  Total Cell Count: 172
[6]
  Population Apoptotic (%): 34%
  Population Fragmented Nuclei (%): 28%
  Population Healthy Nuclei (%): 53%
  Population Hoechst High Intensity Objects (%): 2%
  Population Membrane Permeable-Phenotype (%): 1%
  Population Mitochondria Different-Phenotype (%): 7%
  Population Mitotic Cells (%): 65%
  Population Pyknosed Nuclei (%): 17%
  Population Tubulin-Different-Phenotype (%): 41%
  Total Cell Count: 150
[7]
  Population Apoptotic (%): 75%
  Population Fragmented Nuclei (%): 22%
  Population Healthy Nuclei (%): 67%
  Population Hoechst High Intensity Objects (%): 2%
  Population Membrane Permeable-Phenotype (%): 0%
  Population Mitochondria Different-Phenotype (%): 7%
  Population Mitotic Cells (%): 25%
  Population Normal (%): 97%
  Population Pyknosed Nuclei (%): 10%
  Population Tubulin-Different-Phenotype (%): 32%
  Total Cell Count: 119
[8]
  Population Apoptotic (%): 55%
  Population Fragmented Nuclei (%): 38%
  Population Healthy Nuclei (%): 51%
  Population Hoechst High Intensity Objects (%): 1%
  Population Membrane Permeable-Phenotype (%): 7%
  Population Mitochondria Different-Phenotype (%): 3%
  Population Mitotic Cells (%): 45%
  Population Normal (%): 98%
  Population Pyknosed Nuclei (%): 9%
  Population Tubulin-Different-Phenotype (%): 39%
  Total Cell Count: 209
[9]
  Population Apoptotic (%): 68%
  Population Fragmented Nuclei (%): 23%
  Population Healthy Nuclei (%): 62%
  Population Hoechst High Intensity Objects (%): 3%
  Population Membrane Permeable-Phenotype (%): 0%
  Population Mitochondria Different-Phenotype (%): 3%
  Population Mitotic Cells (%): 32%
  Population Normal (%): 96%
  Population Pyknosed Nuclei (%): 14%
  Population Tubulin-Different-Phenotype (%): 21%
  Total Cell Count: 175
[10]
  Population Apoptotic (%): 38%
  Population Fragmented Nuclei (%): 37%
  Population Healthy Nuclei (%): 53%
  Population Hoechst High Intensity Objects (%): 1%
  Population Membrane Permeable-Phenotype (%): 8%
  Population Mitochondria Different-Phenotype (%): 4%
  Population Mitotic Cells (%): 61%
  Population Normal (%): 98%
  Population Pyknosed Nuclei (%): 8%
  Population Tubulin-Different-Phenotype (%): 42%
  Total Cell Count: 157
[11]
  Population Apoptotic (%): 53%
  Population Fragmented Nuclei (%): 23%
  Population Healthy Nuclei (%): 65%
  Population Hoechst High Intensity Objects (%): 1%
  Population Membrane Permeable-Phenotype (%): 2%
  Population Mitochondria Different-Phenotype (%): 6%
  Population Mitotic Cells (%): 46%
  Population Normal (%): 98%
  Population Pyknosed Nuclei (%): 11%
  Population Tubulin-Different-Phenotype (%): 31%
  Total Cell Count: 119
[12]
  Population Apoptotic (%): 46%
  Population Fragmented Nuclei (%): 43%
  Population Healthy Nuclei (%): 48%
  Population Hoechst High Intensity Objects (%): 3%
  Population Mitochondria Different-Phenotype (%): 4%
  Population Mitotic Cells (%): 53%
  Population Normal (%): 96%
  Population Pyknosed Nuclei (%): 8%
  Population Tubulin-Different-Phenotype (%): 48%
  Total Cell Count: 192

## Cl.Clc1ccc2nsnc2c1NC1=NCCN1 [TIZANIDINE HYDROCHLORIDE]
[1]
  Population Apoptotic (%): 38%
  Population Fragmented Nuclei (%): 10%
  Population Healthy Nuclei (%): 72%
  Population Hoechst High Intensity Objects (%): 3%
  Population Membrane Permeable-Phenotype (%): 0%
  Population Mitochondria Different-Phenotype (%): 4%
  Population Mitotic Cells (%): 61%
  Population Normal (%): 96%
  Population Pyknosed Nuclei (%): 17%
  Population Tubulin-Different-Phenotype (%): 21%
  Total Cell Count: 155
[2]
  Population Apoptotic (%): 33%
  Population Fragmented Nuclei (%): 24%
  Population Healthy Nuclei (%): 49%
  Population Hoechst High Intensity Objects (%): 4%
  Population Membrane Permeable-Phenotype (%): 5%
  Population Mitochondria Different-Phenotype (%): 5%
  Population Mitotic Cells (%): 66%
  Population Normal (%): 95%
  Population Pyknosed Nuclei (%): 25%
  Population Tubulin-Different-Phenotype (%): 50%
  Total Cell Count: 182
[3]
  Population Apoptotic (%): 36%
  Population Fragmented Nuclei (%): 18%
  Population Healthy Nuclei (%): 60%
  Population Hoechst High Intensity Objects (%): 4%
  Population Membrane Permeable-Phenotype (%): 0%
  Population Mitochondria Different-Phenotype (%): 8%
  Population Mitotic Cells (%): 64%
  Population Normal (%): 95%
  Population Pyknosed Nuclei (%): 20%
  Population Tubulin-Different-Phenotype (%): 29%
  Total Cell Count: 129
[4]
  Population Apoptotic (%): 21%
  Population Fragmented Nuclei (%): 24%
  Population Healthy Nuclei (%): 45%
  Population Membrane Permeable-Phenotype (%): 7%
  Population Mitochondria Different-Phenotype (%): 7%
  Population Mitotic Cells (%): 78%
  Population Pyknosed Nuclei (%): 29%
  Population Tubulin-Different-Phenotype (%): 33%
  Total Cell Count: 143
[5]
  Population Apoptotic (%): 52%
  Population Fragmented Nuclei (%): 6%
  Population Healthy Nuclei (%): 76%
  Population Hoechst High Intensity Objects (%): 2%
  Population Membrane Permeable-Phenotype (%): 0%
  Population Mitochondria Different-Phenotype (%): 0%
  Population Mitotic Cells (%): 47%
  Population Normal (%): 97%
  Population Pyknosed Nuclei (%): 16%
  Population Tubulin-Different-Phenotype (%): 16%
  Total Cell Count: 146
[6]
  Population Apoptotic (%): 42%
  Population Fragmented Nuclei (%): 26%
  Population Healthy Nuclei (%): 49%
  Population Hoechst High Intensity Objects (%): 4%
  Population Membrane Permeable-Phenotype (%): 9%
  Population Mitochondria Different-Phenotype (%): 4%
  Population Mitotic Cells (%): 57%
  Population Normal (%): 95%
  Population Pyknosed Nuclei (%): 24%
  Population Tubulin-Different-Phenotype (%): 50%
  Total Cell Count: 182
[7]
  Population Apoptotic (%): 45%
  Population Fragmented Nuclei (%): 19%
  Population Healthy Nuclei (%): 60%
  Population Hoechst High Intensity Objects (%): 1%
  Population Membrane Permeable-Phenotype (%): 0%
  Population Mitochondria Different-Phenotype (%): 5%
  Population Mitotic Cells (%): 54%
  Population Normal (%): 98%
  Population Pyknosed Nuclei (%): 20%
  Population Tubulin-Different-Phenotype (%): 20%
  Total Cell Count: 122
[8]
  Population Apoptotic (%): 47%
  Population Healthy Nuclei (%): 48%
  Population Hoechst High Intensity Objects (%): 2%
  Population Membrane Permeable-Phenotype (%): 9%
  Population Mitochondria Different-Phenotype (%): 6%
  Population Mitotic Cells (%): 52%
  Population Normal (%): 97%
  Population Pyknosed Nuclei (%): 32%
  Population Tubulin-Different-Phenotype (%): 34%
  Total Cell Count: 135
[9]
  Population Apoptotic (%): 47%
  Population Fragmented Nuclei (%): 17%
  Population Healthy Nuclei (%): 71%
  Population Hoechst High Intensity Objects (%): 2%
  Population Membrane Permeable-Phenotype (%): 2%
  Population Mitochondria Different-Phenotype (%): 1%
  Population Mitotic Cells (%): 52%
  Population Normal (%): 97%
  Population Pyknosed Nuclei (%): 10%
  Population Tubulin-Different-Phenotype (%): 19%
  Total Cell Count: 167
[10]
  Population Apoptotic (%): 55%
  Population Fragmented Nuclei (%): 29%
  Population Healthy Nuclei (%): 47%
  Population Hoechst High Intensity Objects (%): 6%
  Population Membrane Permeable-Phenotype (%): 6%
  Population Mitochondria Different-Phenotype (%): 8%
  Population Mitotic Cells (%): 44%
  Population Normal (%): 93%
  Population Pyknosed Nuclei (%): 23%
  Population Tubulin-Different-Phenotype (%): 56%
  Total Cell Count: 166
[11]
  Population Apoptotic (%): 69%
  Population Fragmented Nuclei (%): 26%
  Population Healthy Nuclei (%): 56%
  Population Hoechst High Intensity Objects (%): 2%
  Population Membrane Permeable-Phenotype (%): 0%
  Population Mitochondria Different-Phenotype (%): 5%
  Population Mitotic Cells (%): 30%
  Population Normal (%): 97%
  Population Pyknosed Nuclei (%): 17%
  Population Tubulin-Different-Phenotype (%): 26%
  Total Cell Count: 133
[12]
  Population Apoptotic (%): 63%
  Population Fragmented Nuclei (%): 35%
  Population Healthy Nuclei (%): 42%
  Population Membrane Permeable-Phenotype (%): 6%
  Population Mitochondria Different-Phenotype (%): 11%
  Population Mitotic Cells (%): 36%
  Population Pyknosed Nuclei (%): 21%
  Population Tubulin-Different-Phenotype (%): 44%
  Total Cell Count: 141
